# How the values were obtained:
# [1] = biological target: GABA-A receptor; alpha-3/beta-3/gamma-2 (Homo sapiens) (UniProt P18507+P28472+P34903); assay: Modulatory effect on coapplication with GABA at human Gamma-aminobutyric acid A receptor alpha-3-beta-3-gamma-2 in Xenopus oocytes.; format: cell-based; conditions: Oocyte
# Outline: (§1)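 Two-electrode voltage clamp of Xenopus oocytes transiently expressing human α1, α2 or α3 β3γ2S receptors. Test compound is co-applied with GABA at its EC20 (GABA range 4-30 µM). Result is the % change in GABA current, mean (SEM), n = 3-7, at the stated test compound concentration (µM).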
# [2] = biological target: T1, GABA-A receptor; alpha-2/beta-3/gamma-2 (Homo sapiens, UniProt P18507+P28472+P47869); assay: Displacement of [3H]Ro-151788 from human Gamma-aminobutyric acid A receptor alpha-2-beta-3-gamma-2 stably expressed in L(tk-) cells; format: cell-based
# T1 sequence (P18507 whole entry): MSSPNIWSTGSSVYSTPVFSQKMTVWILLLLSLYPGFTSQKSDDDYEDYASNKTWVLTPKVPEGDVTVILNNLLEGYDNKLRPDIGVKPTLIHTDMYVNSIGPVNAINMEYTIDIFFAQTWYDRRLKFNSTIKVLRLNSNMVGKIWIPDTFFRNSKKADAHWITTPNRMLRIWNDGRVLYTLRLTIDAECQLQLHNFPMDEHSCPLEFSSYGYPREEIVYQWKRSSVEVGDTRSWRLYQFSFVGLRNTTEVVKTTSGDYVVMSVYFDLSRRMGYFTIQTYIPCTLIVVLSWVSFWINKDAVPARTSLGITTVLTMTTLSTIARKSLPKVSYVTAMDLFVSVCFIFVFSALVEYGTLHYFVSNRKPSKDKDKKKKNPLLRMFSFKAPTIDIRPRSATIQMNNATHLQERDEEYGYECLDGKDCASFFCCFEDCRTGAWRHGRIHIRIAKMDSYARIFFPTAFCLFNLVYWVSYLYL
# T1 sequence (P28472 whole entry): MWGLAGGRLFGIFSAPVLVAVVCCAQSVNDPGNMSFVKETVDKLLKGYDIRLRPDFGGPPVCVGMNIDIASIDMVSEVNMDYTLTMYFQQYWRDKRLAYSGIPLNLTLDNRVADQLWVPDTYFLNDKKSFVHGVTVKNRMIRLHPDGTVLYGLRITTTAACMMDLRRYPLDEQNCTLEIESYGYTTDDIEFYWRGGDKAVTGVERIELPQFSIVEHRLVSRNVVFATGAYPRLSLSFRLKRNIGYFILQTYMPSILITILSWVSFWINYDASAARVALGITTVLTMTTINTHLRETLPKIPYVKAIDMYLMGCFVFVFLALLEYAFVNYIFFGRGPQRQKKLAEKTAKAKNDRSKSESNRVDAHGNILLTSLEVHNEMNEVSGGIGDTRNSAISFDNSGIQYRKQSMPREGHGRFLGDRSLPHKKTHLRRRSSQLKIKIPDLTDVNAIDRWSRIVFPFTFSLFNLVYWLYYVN
# T1 sequence (P47869 whole entry): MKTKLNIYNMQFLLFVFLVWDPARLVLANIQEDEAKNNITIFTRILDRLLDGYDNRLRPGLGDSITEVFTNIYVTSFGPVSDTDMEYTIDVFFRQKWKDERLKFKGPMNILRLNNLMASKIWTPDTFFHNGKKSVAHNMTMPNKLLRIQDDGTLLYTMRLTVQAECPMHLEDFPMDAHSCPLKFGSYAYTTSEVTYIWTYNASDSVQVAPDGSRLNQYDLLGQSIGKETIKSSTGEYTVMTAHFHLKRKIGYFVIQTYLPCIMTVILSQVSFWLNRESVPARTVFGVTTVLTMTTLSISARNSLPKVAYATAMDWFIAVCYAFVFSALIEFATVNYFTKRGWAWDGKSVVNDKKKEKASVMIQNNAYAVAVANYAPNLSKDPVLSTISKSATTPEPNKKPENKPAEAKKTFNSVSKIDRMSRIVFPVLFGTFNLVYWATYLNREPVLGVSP
# Outline: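 Competition binding against [3H]Ro15-1788 on cloned human α1/α2/α3/α5 β3γ2S receptors stably expressed in L(tk-) cells. Six to eight test concentrations spaced in half-log steps. Ki given as mean (SEM), n = 3-5, reported to two significant figures.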
# [3] = biological target: GABA-A receptor; alpha-2/beta-3/gamma-2 (Homo sapiens) (UniProt P18507+P28472+P47869); assay: Modulatory effect on coapplication with GABA at human Gamma-aminobutyric acid A receptor alpha-2-beta-3-gamma-2 expressed inXenopus oocytes; format: cell-based; conditions: Oocyte; outline: as §1
# [4] = biological target: T2, GABA-A receptor; alpha-1/beta-3/gamma-2 (Homo sapiens, UniProt P14867+P18507+P28472); assay: Inhibition of [3H]Ro-151788 binding to human GABA A receptor (alpha-1-beta-3-gamma-2) stably expressed in L(tk-) cells.; format: cell-based
# T2 sequence (P14867 whole entry): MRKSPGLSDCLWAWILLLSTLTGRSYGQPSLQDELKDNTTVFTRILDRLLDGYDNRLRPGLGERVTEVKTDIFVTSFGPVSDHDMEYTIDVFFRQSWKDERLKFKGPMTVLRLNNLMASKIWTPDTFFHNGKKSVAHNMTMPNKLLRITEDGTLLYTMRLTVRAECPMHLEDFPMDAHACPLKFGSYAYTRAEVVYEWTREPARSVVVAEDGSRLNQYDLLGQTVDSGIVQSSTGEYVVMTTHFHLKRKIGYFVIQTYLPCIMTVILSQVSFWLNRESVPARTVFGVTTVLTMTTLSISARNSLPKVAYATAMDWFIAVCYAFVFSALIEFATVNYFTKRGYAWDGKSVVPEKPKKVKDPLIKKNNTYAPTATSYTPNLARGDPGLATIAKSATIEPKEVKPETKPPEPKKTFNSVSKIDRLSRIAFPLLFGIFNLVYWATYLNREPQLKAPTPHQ
# T2 sequence (P18507 whole entry): T1 sequence (P18507 whole entry)
# T2 sequence (P28472 whole entry): T1 sequence (P28472 whole entry)
# [5] = biological target: GABA-A receptor; alpha-1/beta-3/gamma-2 (Homo sapiens) (UniProt P14867+P18507+P28472); assay: Modulatory effect on coapplication with GABA at human Gamma-aminobutyric acid A receptor alpha-1-beta-3-gamma-2 in Xenopus oocyte.; outline: as §1
percent modulation of GABA EC20 response [1],Ki [2],percent modulation of GABA EC20 response [3],Ki [4],percent modulation of GABA EC20 response [5],Structure (SMILES)
43%,8.6 nM,80%,17 nM,7%,COc1ccc(-c2cc(-c3nc(C)cs3)c(=O)n(C)c2-c2ccncc2)cc1
34%,6.6 nM,33%,17 nM,7%,COc1ccc(-c2cc(-c3nc(C)cs3)c(=O)n(C)c2-c2ccnnc2)cc1
